Source: PubChem BioAssay AID449763 (Sanford-Burnham Center for Chemical Genomics, 2010)
Screen size: about 330,000 compounds; about 1,100 (0.33%) were called active. The sample holds actives, similar compounds and a random draw of the others, so the mix is not that of the screen. Values without a mark were called inactive.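 Rule for the calls: active = at 10 µM dose, activation of 40% or more, normalized to positive control; inactive = the rest.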

Assay: PERK-eIF2a-CHOP pathway stimulators – cell-based, CHO-CHOP luciferase reporter, luminescence, uHTS, primary screen (AID 449763);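 note: 100% = tunicamycin at 10 µg/mL and 0% = DMSO alone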
Conditions: UPR activation, at 10 µM, stronger effect = higher value, percent of tunicamycin response over DMSO baseline
Procedure, shortened: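 measured by = luciferase luminescence | assay system = CHO-CHOP cells, stable luciferase reporter of PERK-eIF2a-CHOP signalling | amount = 500 reporter cells seeded per well | timing = 6 h compound exposure at 37 °C after overnight seeding | controls = positive tunicamycin 10 µg/mL, negative DMSO alone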

With `O=C1NC(=O)N(CCc2ccc(F)cc2)C(=O)/C1=C/C=C/c1ccccc1` as the compound, how does the activation read?
Its activation is 75.4% (active).

With `Cc1cc(N2C(=O)C3CCCN3C2c2ccc(Cl)c(Cl)c2)no1` (stereo not given) as the compound, how does the activation read?
Its activation is -0.781%.

For `COc1cccc(-c2nc3ccc(N4CCN(C)CC4)cc3[nH]2)c1`, which activation is on record?
Its activation is -6.37%.

Which activation does the source give for `O=C(O)COc1ccccc1/C=C1\C(=O)NC(=O)N(CCC2=CCCCC2)C1=O` here?
Its activation is -0.189%.

Which activation does the source give for `O=C1NC(=O)N(Cc2ccco2)C(=O)/C1=C\c1ccc(-c2ccc(F)cc2)o1` here?
The activation was 0.772%.
